m5-HT2A agonist = mouse HTR2A agonism via beta-arrestin recruitment; CHO-K1 mHTR2A beta-arrestin complementation, luminescence; percent of 30 µM serotonin response; AID 624169; P35363; 360,000 compounds, 0.66% hits; activation, % at 7.6 µM;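 active = activation above a run cutoff, the mean activation of all tested compounds plus 3 SD, cut at about 14% in these data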
APJ agonist = activates the human apelin receptor APJ; P35414; AID 2520; 330,000 compounds, 0.11% hits; activation, % at 20 µM; CHO-K1 APJ PathHunter beta-arrestin, luminescence; 0% DMSO wells, 100% apelin;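 active = activation more than six SD over the plate average, tested at 20 µM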
Target sequence (P35414 whole entry, looked up): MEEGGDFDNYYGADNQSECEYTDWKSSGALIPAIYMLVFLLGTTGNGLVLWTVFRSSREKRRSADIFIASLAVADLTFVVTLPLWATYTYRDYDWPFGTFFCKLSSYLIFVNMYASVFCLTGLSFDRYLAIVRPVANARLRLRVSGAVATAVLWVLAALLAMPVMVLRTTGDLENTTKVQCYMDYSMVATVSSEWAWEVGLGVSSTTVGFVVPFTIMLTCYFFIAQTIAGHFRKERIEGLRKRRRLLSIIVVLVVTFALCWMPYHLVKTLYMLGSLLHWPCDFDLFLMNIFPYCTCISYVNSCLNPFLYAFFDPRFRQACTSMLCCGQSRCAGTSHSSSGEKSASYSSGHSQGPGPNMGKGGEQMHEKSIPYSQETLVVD
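Assay system: CHO-K1 APJ beta-arrestin complementation cell line / Compound: single test compound dose, 20 µM final, 1% DMSO / Times: overnight seeding, 90 min compound at 25 °C, 1 h detection / Technique: beta-gal luminescence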
CXCR6 inh = blocks human CXCR6 beta-arrestin recruitment; O00574; CHO-K1 PathHunter CXCR6 beta-arrestin, luminescence; inhibition, % at 20 µM; 360,000 compounds, 0.36% hits; AID 602244; in the data active = inhibition above about 34%, passing the limit was not always enough;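 also: antagonist mode with CXCL16 agonist at 10 nM final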
CCR6 antagonist = blocks CCL20-driven beta-arrestin recruitment at human CCR6. P51684. CHO-K1 CCR6 PathHunter beta-arrestin, luminescence, CCL20-stimulated. inhibition, % at 20 µM. 340,000 compounds, 0.49% hits;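 active = compounds whose inhibition of the agonist-driven luminescence signal at 20 µM reaches about 50%, limit read from the data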;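 also: cells stimulated with CCL20 at 14 nM final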
APJ antag = APJ receptor antagonism. CHO-K1 APJ beta-arrestin complementation, luminescence. 330,000 compounds, 0.32% hits. inhibition, % at 20 µM;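 active = inhibition above about 40% at 20 µM, limit read from the data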;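 also: cells challenged with 10 nM apelin-13 agonist together with compound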
EBI2 block = antagonists of human EBI2 receptor; P32249; EBI2 beta-arrestin recruitment, luminescence, 7a,25-OHC stimulated; inhibition, % at 5 µM; 360,000 compounds, 0.81% hits; AID 651636; in the data active = inhibition above about 38%;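 also: enzyme fragment complementation signal reports receptor beta-arrestin coupling in cells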
EBI2 antag conf = confirmation of human EBI2 receptor antagonists; shares compounds with EBI2 block; EBI2 beta-arrestin luminescence, 7a,25-OHC antagonism; 2,400 compounds, 29% hits; inhibition, % at 5 µM;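 active = inhibition of at least 50%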
EBI2 ag = counter-screen for EBI2 antagonists: EBI2 agonist activity. AID 652000. 2,400 tested, under 10 active. activation, % at 5 µM. shares compounds with EBI2 block. EBI2-expressing cells, agonist mode, luminescence, 60 min; 0% vehicle, 100% 7α,25-dihydroxycholesterol control;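 active = activation of at least 50%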
bGal cs = counter-screen for EBI2 antagonists: E. coli beta-galactosidase inhibition | shares compounds with EBI2 block | purified beta-galactosidase, luminescent Galacton Star, 15 min | inhibition, % at 5 µM | 2,400 compounds, 1% hits | AID 652176;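 active = replicate-average signal at least 3 plate SD below neutral wells, shown as high inhibition, flagging enzyme-inhibiting false positives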;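 also: higher means stronger loss of beta-gal luminescence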
Numbers stand for hits; . = inactive; / = no result given; ! = not confirmed by another sample. This is a sample that favours compounds with a hit; in the whole collection about 2.2% have one here.

SMILES | m5-HT2A agonist | APJ agonist | CXCR6 inh | CCR6 antagonist | APJ antag | EBI2 block | EBI2 antag conf | EBI2 ag | bGal cs
CC(C)C[C@@H](CN1CCC[C@@H]1CN1C(=S)NC[C@@H]1Cc1ccc(O)cc1)N1C[C@H](Cc2ccc(O)cc2)N(CC2CCCCCC2)C1=S | . | / | . | / | / | 85 | . | . | .
COc1ccc(Cc2c(-c3ccc(C#N)cc3)nc3c4ccccc4ccn23)c(C)c1 | . | / | . | / | / | . | / | / | /
Cc1cc(C)c2c(CN3CCCCCCC3)cc(=O)oc2c1 | . | / | . | / | / | . | / | / | /
COC(CNC(=O)c1ccc2c(c1)nc(C)n2-c1cccc(F)c1)OC | . | . | . | . | . | . | / | / | /
O=CN1CCN(C(=O)c2cc3cc(Cl)ccc3[nH]2)CC1 | . | . | . | . | . | 59 | . | . | .
CCOC(=O)C1(C)CCCN1C(=O)c1sccc1C (stereo not given) | . | / | . | / | / | . | / | / | /
COc1ccccc1/C=C/C(=O)N1CCN(S(=O)(=O)c2cc(C)ccc2C)CC1 | . | . | . | . | . | 85 | 76 | . | .
C#Cc1cccc(NC(=O)c2ccc3c(c2)C(=O)N(Cc2cccnc2)C3=O)c1 | . | . | . | . | . | 45 | . | . | .
CCCCCCCCN1C(=O)[C@H](CC(=O)N2CCN(C(=O)C3CC3)CC2)C[C@@]2(C(=O)OC)CC(C)(C)CC=C12 | . | / | / | / | / | . | / | / | /
CCOC(=O)CN(C(=O)CSc1nnc(CNc2ccc(F)cc2)o1)c1ccccc1 | . | . | . | . | . | 43 | . | . | .
CN(C)N=Nc1ccc(-c2cn(Cc3ccccc3)cn2)cc1 | . | . | . | . | . | 45 | . | . | .
CC(C)N(C)c1ncnc2c1ncn2[C@H]1CN(Cc2ccc(F)cc2)C[C@@H](CO)O1 | . | / | . | / | / | 68 | 63 | . | .
O=C(/C=C/c1ccc(F)cc1)N1CCCN(C(=O)/C=C/c2ccc(F)cc2)CC1 | . | . | . | . | . | 85 | 73 | . | .
CCCNC(=O)C[C@H]1CC[C@@H]2[C@H](COC[C@@H](O)CN2C(=O)c2ccccn2)O1 | . | / | / | / | / | . | / | / | /
CCN(CC)c1ccc2nc3ccccc3[n+](CC)c2c1 | . | . | . | . | . | . | / | / | /
Cc1ccc(C)c(S(=O)(=O)N2CCN(C(=O)CCC(=O)c3cc(C)sc3C)CC2)c1 | . | . | . | . | . | 78 | 51 | . | .
COc1cccc(SCC2(O)CCN(C(=O)c3ccc(Cl)cc3)CC2)c1 | . | . | . | . | . | 55.2 | . | . | .
CCCC(=O)c1ccc(N2CCN(C(=O)c3ccc(Br)cc3)CC2)c(F)c1 | . | . | . | . | . | 71 | . | . | .
CCN1CCN(C(=O)c2cc3cc(Cl)ccc3[nH]2)CC1 | . | . | . | . | . | 84 | 67 | . | .
COc1ccc2nc(SCC(=O)N3CC(=O)Nc4ccccc43)c(C#N)cc2c1 | . | . | . | . | . | 56.9 | . | . | .
Cc1cc(C)c(S(=O)(=O)N(C2=NCCS2)S(=O)(=O)c2c(C)cc(C)cc2C)c(C)c1 | . | . | . | . | . | 55.6 | . | . | .
Cc1ccc(C)c(C(Nc2ccccc2)c2ccc3ccc(C)nc3c2O)c1 (stereo not given) | . | / | / | / | / | . | / | / | /
O=C(c1cc2cc(Br)ccc2o1)N1CCCCC1 | . | . | . | . | . | 57 | . | . | .
C1CCC(c2nn3c(-c4n[nH]c5c4CCC5)nnc3s2)CC1 | . | . | . | . | . | . | / | / | /
FC(F)(F)Oc1ccccc1C(c1nnnn1Cc1ccccc1)N1CCN(C/C=C/c2ccccc2)CC1 (stereo not given) | . | / | . | / | / | 67 | . | . | .
SMILES | m5-HT2A agonist | APJ agonist | CXCR6 inh | CCR6 antagonist | APJ antag | EBI2 block | EBI2 antag conf | EBI2 ag | bGal cs
CCCCCCSc1ccc(-c2nc3ccc(C)cn3c2NCc2ccccc2)cc1 | . | . | . | . | . | 53 | 54! | . | .
Cc1ccc(C)c(S(=O)(=O)N2CCN(CC(=O)Nc3ccc4c(c3)CCC4)CC2)c1 | . | . | . | . | . | 47 | . | . | .
CN1CCN(C(=O)c2cc3cc(Cl)ccc3[nH]2)CC1 | . | . | . | . | . | 56 | . | . | .
CCCCNc1c(-c2ccc(SC3CCCCC3)c(OC)c2)nc2ccc(C)cn12 | . | . | . | . | . | 52 | 55! | . | .
O=C(NCc1ccc(Cl)cc1)C1CCN(S(=O)(=O)c2cccnc2)CC1 | . | . | . | . | . | 50 | . | . | .
CCCCSc1nc2ccc(Nc3nc(N4CCOCC4)nc(N4CCOCC4)n3)cc2s1 | . | . | . | . | . | 46.4 | . | . | .
CCOC(=O)c1ccc(NC(=O)c2ncn3c2C(=O)N[C@H](C)C3)cc1 | . | / | . | / | / | . | / | / | /
Cc1ccc(Nc2ccc(NCc3ccccc3)nn2)cc1C | . | . | . | . | . | 65 | . | . | .
O=C1C=C(Nc2ccc(Cl)cc2)CC(c2ccc(Cl)cc2)C1 (stereo not given) | . | . | . | . | . | 81 | 82 | . | .
CC(=O)N1N=C(c2ccccc2)CC1c1cccc([N+](=O)[O-])c1 (stereo not given) | . | . | . | . | . | . | / | / | /
CCCCCCCCN1C(=O)[C@H](CC(=O)N2CCSCC2)C[C@@]2(C(=O)OC)CCCCC=C12 | . | / | . | / | / | . | / | / | /
Cc1cc2nc(-c3ccccc3)c(Cc3cccc(Cl)c3)n2c(C)c1Br | . | / | . | / | / | . | / | / | /
Cc1ccc(CNC(=O)/C=C/c2ccc(S(=O)(=O)NCc3ccco3)cc2)cc1 | . | . | . | . | . | 44 | . | . | .
CCOC(=O)c1cnn(-c2nc(-c3ccc(F)cc3)cs2)c1C(F)(F)F | . | . | . | . | . | 53 | 56 | . | .
COC(=O)c1c(NC(=O)CN2CCN(Cc3ccc4c(c3)OCO4)CC2)sc(C)c1C | . | . | . | . | . | . | / | / | /
CC(C)CC(=O)N1CC=CC[C@@H](c2ccc(Cl)cc2)N(Cc2ccc(Cl)cc2)C(=O)[C@@H]1Cc1ccccc1 | . | / | . | . | / | . | / | / | /
O=S(=O)(NNc1ncc(C(F)(F)F)cc1Cl)c1ccc(F)cc1F | . | . | . | . | . | . | / | / | /
C=CCn1c(SCC)nc(O)cc1=O | . | . | . | . | . | . | / | / | /
Cc1ccc(N=Nc2c(C)[nH]n(C(N)=S)c2=O)cc1 | . | . | . | . | . | . | / | / | /
C=CCc1cccc(/C=N/NC(=O)CCCNc2ccc(C)cc2)c1O | . | / | . | . | / | . | / | / | /
C=CCc1cccc(CNc2nc3ccccc3n2C)c1O | . | . | . | . | . | . | / | / | /

Assay outcomes (PubChem BioAssay)
